ChEMBL document CHEMBL1255303, “In vitro and in vivo antifungal activities of T-2307, a novel arylamidine” (2008)
Converted amounts (≈) assume the structure as drawn. The source made the active and inactive calls. The rule behind the calls is not given here.

Assays:
Aspergillus fumigatus [1] = assay: Antifungal activity against Aspergillus fumigatus ATCC 16424 after 48 hrs by broth microdilution method; type: functional; settings: ATCC 16424, 48 h
Procedure, shortened: (§1)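 CLSI M27-A2 (yeasts) or M38-A (A. fumigatus) broth microdilution in RPMI 1640 buffered to pH 7.0 with 0.165 M MOPS. Final inocula were 0.65–2.5 × 10^3 CFU/ml for yeasts and 0.87–3.8 × 10^4 CFU/ml for filamentous fungi. Incubation was at 35°C for about 48 h (72 h for C. neoformans). MIC was the lowest concentration giving a prominent (~50%) turbidity drop versus growth control; amphotericin B required complete inhibition.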

Aspergillus fumigatus [2] = assay: Antifungal activity against Aspergillus fumigatus IFM 46895 infected ICR mouse assessed as delay in mortality of mouse at 1 mg/kg after 6 days; type: functional, organism-based; design: dose 1 mg/kg
Procedure, shortened: (§2)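 Male ICR mice, 4 weeks old and SPF, were made neutropenic with intraperitoneal cyclophosphamide. The schedule was 200 mg/kg on day −3 (day −4 for Cryptococcus) plus 100 mg/kg on day +1. Infection was by tail-vein injection of 0.2 ml suspension: C. albicans 3.0 × 10^4, C. neoformans 9.1 × 10^4, A. fumigatus conidia 8.4 × 10^4 CFU/mouse. Drugs were given subcutaneously once daily for 7 days from 2 h post-infection; controls received saline. Groups had 8–10 mice.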

Aspergillus nidulans = assay: Antifungal activity against Aspergillus nidulans NBRC 33017 after 48 hrs by broth microdilution method; type: functional; settings: NBRC 33017, 48 h
Procedure, shortened: (§3)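 CLSI M27-A2 (yeasts) / M38-A (moulds) broth microdilution in RPMI 1640 buffered to pH 7.0 with 0.165 M MOPS. Malassezia furfur got the same medium supplemented with glucose, bile salts, glycerol, glycerol monostearate and Tween 20. Final inoculum 0.65 × 10^3–2.5 × 10^3 CFU/ml for yeasts and 0.87 × 10^4–3.8 × 10^4 CFU/ml for filamentous fungi. Incubation at 35°C except M. racemosus and F. solani, which were held at 30°C.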

Candida albicans [3] = assay: Antifungal activity against Candida albicans ATCC 64124 after 47 hrs by broth microdilution method; type: functional; settings: ATCC 64124, 47 h
Procedure, shortened: (§4)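 Fluconazole-resistant or susceptible-dose-dependent ATCC C. albicans strains were tested by CLSI M27-A2 broth microdilution in RPMI 1640–0.165 M MOPS, pH 7.0, with a final inoculum of 1.1–1.5 × 10^3 CFU/ml at 35°C for about 47 h. MIC was the lowest concentration with a prominent (~50%) turbidity decrease relative to growth control; amphotericin B was read at complete inhibition.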

Aspergillus flavus = assay: Antifungal activity against Aspergillus flavus NBRC 6343 after 48 hrs by broth microdilution method; type: functional; settings: NBRC 6343, 48 h; procedure, shortened: as §3
Scedosporium boydii = assay: Antifungal activity against Pseudallescheria boydii NBRC 32229 after 72 hrs by broth microdilution method; type: functional; settings: NBRC 32229, 72 h; procedure, shortened: as §3
Candida parapsilosis [4] = assay: Antifungal activity against Candida parapsilosis NBRC 10219 after 48 hrs by broth microdilution method; type: functional; settings: Lodderomyces parapsilosis, NBRC 10219, 48 h; procedure, shortened: as §1
Aspergillus fumigatus [5] = assay: Antifungal activity against Aspergillus fumigatus clinical isolates after 48 hrs by broth microdilution method; type: functional
Procedure, shortened: (§5)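 Clinical isolates from Japanese hospitals or culture collections were tested by broth microdilution in RPMI 1640-MOPS. Inoculum was 0.57 × 10^3–2.5 × 10^3 CFU/ml for yeasts and 0.4 × 10^4–3.3 × 10^4 CFU/ml for filamentous fungi. Incubation was at 35°C for about 48 h, or 72 h where footnoted. Results were summarised as MIC range, MIC50 and MIC90.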

Nakaseomyces glabratus = assay: Antifungal activity against Candida glabrata ATCC 90030 after 48 hrs by broth microdilution method; type: functional; settings: ATCC 90030, 48 h; procedure, shortened: as §3
Aspergillus terreus = assay: Antifungal activity against Aspergillus terreus NBRC 33026 after 48 hrs by broth microdilution method; type: functional; settings: NBRC 33026, 48 h; procedure, shortened: as §3
Cryptococcus neoformans [6] = assay: Antifungal activity against Cryptococcus neoformans TIMM 0354 after 72 hrs by broth microdilution method; type: functional; settings: TIMM 0354, 72 h; procedure, shortened: as §1
Candida albicans [7] = assay: Antifungal activity against Candida albicans ATCC MYA-574 after 47 hrs by broth microdilution method; type: functional; settings: ATCC MYA-574, 47 h
Procedure, shortened: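 Fluconazole-resistant or susceptible-dose-dependent C. albicans ATCC strains were tested by broth microdilution in RPMI 1640-MOPS. Inoculum was 1.1 × 10^3–1.5 × 10^3 CFU/ml, with incubation at 35°C for about 47 h. Yeast MIC was read as about 50% turbidity decrease relative to growth control, except amphotericin B, read at complete inhibition.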

Saccharomyces cerevisiae = assay: Antifungal activity against Saccharomyces cerevisiae ATCC 24657 after 48 hrs by broth microdilution method; type: functional; settings: ATCC 24657, 48 h; procedure, shortened: as §3
Cryptococcus neoformans [8] = assay: Antifungal activity against Cryptococcus neoformans ATCC 90113 after 72 hrs by broth microdilution method; type: functional; settings: ATCC 90113, 72 h; procedure, shortened: as §3
Lichtheimia corymbifera = assay: Antifungal activity against Absidia corymbifera NBRC 4009 after 24 hrs by broth microdilution method; type: functional; settings: NBRC 4009, 24 h; procedure, shortened: as §3
Aspergillus fumigatus [9] = assay: Antifungal activity against Aspergillus fumigatus IFM 46895 infected ICR mouse after 6 days; type: functional; settings: IFM 46895, 144 h; procedure, shortened: as §2
Candida albicans [10] = assay: Antifungal activity against Candida albicans ATCC MYA-573 after 47 hrs by broth microdilution method; type: functional; settings: ATCC MYA-573, 47 h; procedure, shortened: as §4
Candida albicans [11] = assay: Antifungal activity against Candida albicans ATCC 10261 after 48 hrs by broth microdilution method; type: functional; settings: ATCC 10261, 48 h; procedure, shortened: as §3
Candida albicans [12] = assay: Antifungal activity against Candida albicans clinical isolates after 48 hrs by broth microdilution method; type: functional; procedure, shortened: as §5
Candida tropicalis = assay: Antifungal activity against Candida tropicalis IFO 1400 after 48 hrs by broth microdilution method; type: functional; settings: IFO 1400, 48 h; procedure, shortened: as §3
Candida parapsilosis [13] = assay: Antifungal activity against Candida parapsilosis clinical isolates after 48 hrs by broth microdilution method; type: functional; settings: Lodderomyces parapsilosis
Procedure, shortened: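 Japanese hospital Candida isolates were tested by CLSI M27-A2 broth microdilution in RPMI 1640–MOPS, pH 7.0, with inocula of 0.57–2.5 × 10^3 CFU/ml at 35°C for about 48 h. Inocula came from 24-h potato dextrose agar cultures. MIC was the lowest concentration with about 50% turbidity reduction versus growth control (complete inhibition for amphotericin B). Range, MIC50 and MIC90 were reported.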

Candida albicans [14] = assay: Antifungal activity against Candida albicans ATCC 90028 after 48 hrs by broth microdilution method; type: functional; settings: ATCC 90028, 48 h; procedure, shortened: as §3
Candida albicans [15] = assay: Antifungal activity against Candida albicans TIMM 1623 infected ICR mouse after 6 days; type: functional; settings: TIMM 1623, 144 h; procedure, shortened: as §2

## N=C(N)c1ccc(OCCCC2CCN(CCCOc3ccc(C(=N)N)cc3)CC2)cc1
Aspergillus fumigatus [1]
  MFC: > 64 µg/mL
  MIC: 0.125 µg/mL (≈ 0.286 µM)
Aspergillus fumigatus [2]
  Activity: Active
Aspergillus nidulans
  MFC: 0.0313 µg/mL (≈ 0.0715 µM)
  MIC: 0.0156 µg/mL (≈ 0.0356 µM)
Candida albicans [3]
  MIC: 0.001 µg/mL (≈ 0.00229 µM)
Aspergillus flavus
  MFC: 8 µg/mL (≈ 18.3 µM)
  MIC: 0.5 µg/mL (≈ 1.14 µM)
Scedosporium boydii
  MFC: > 64 µg/mL
  MIC: 4 µg/mL (≈ 9.14 µM)
Candida parapsilosis [4]
  MFC: > 64 µg/mL
  MIC: 0.001 µg/mL (≈ 0.00229 µM)
Aspergillus fumigatus [5]
  MIC50: 1 µg/mL (≈ 2.29 µM)
  MIC90: 2 µg/mL (≈ 4.57 µM)
Nakaseomyces glabratus
  MFC: > 64 µg/mL
  MIC: 0.0039 µg/mL (≈ 0.00891 µM)
Aspergillus terreus
  MFC: 4 µg/mL (≈ 9.14 µM)
  MIC: 0.125 µg/mL (≈ 0.286 µM)
Cryptococcus neoformans [6]
  MFC: 0.0156 µg/mL (≈ 0.0356 µM)
  MIC: 0.0039 µg/mL (≈ 0.00891 µM)
Candida albicans [7]
  MIC: 0.001 µg/mL (≈ 0.00229 µM)
Saccharomyces cerevisiae
  MFC: > 64 µg/mL
  MIC: > 64 µg/mL
Cryptococcus neoformans [8]
  MFC: 0.0625 µg/mL (≈ 0.143 µM)
  MIC: 0.0078 µg/mL (≈ 0.0178 µM)
Lichtheimia corymbifera
  MFC: > 64 µg/mL
  MIC: 0.5 µg/mL (≈ 1.14 µM)
Aspergillus fumigatus [9]
  ED50: 0.391 mg/kg
Candida albicans [10]
  MIC: 0.001 µg/mL (≈ 0.00229 µM)
Candida albicans [11]
  MFC: > 64 µg/mL
  MIC: 0.001 µg/mL (≈ 0.00229 µM)
Candida albicans [12]
  MIC50: 0.0005 µg/mL (≈ 0.00114 µM)
  MIC90: 0.002 µg/mL (≈ 0.00457 µM)
Candida tropicalis
  MFC: 4 µg/mL (≈ 9.14 µM)
  MIC: 0.0005 µg/mL (≈ 0.00114 µM)
Candida parapsilosis [13]
  MIC50: 0.0005 µg/mL (≈ 0.00114 µM)
  MIC90: 0.0005 µg/mL (≈ 0.00114 µM)
Candida albicans [14]
  MFC: > 64 µg/mL
  MIC: 0.001 µg/mL (≈ 0.00229 µM)
Candida albicans [15]
  ED50: 0.00755 mg/kg

## OC(Cn1cncn1)(Cn1cncn1)c1ccc(F)cc1F [FLUCONAZOLE]
Aspergillus fumigatus [1]
  MFC: > 64 µg/mL
  MIC: > 64 µg/mL
Aspergillus nidulans
  MFC: > 64 µg/mL
  MIC: 64 µg/mL (≈ 209 µM)
Candida albicans [3]
  MIC: > 64 µg/mL
Aspergillus flavus
  MFC: > 64 µg/mL
  MIC: > 64 µg/mL
Scedosporium boydii
  MFC: > 64 µg/mL
  MIC: 16 µg/mL (≈ 52.2 µM)
Candida parapsilosis [4]
  MFC: > 64 µg/mL
  MIC: 1 µg/mL (≈ 3.27 µM)
Aspergillus fumigatus [5]
  MIC: > 64 µg/mL
  MIC50: > 64 µg/mL
  MIC90: > 64 µg/mL
Nakaseomyces glabratus
  MFC: > 64 µg/mL
  MIC: 8 µg/mL (≈ 26.1 µM)
Aspergillus terreus
  MFC: > 64 µg/mL
  MIC: > 64 µg/mL
Cryptococcus neoformans [6]
  MFC: > 64 µg/mL
  MIC: 2 µg/mL (≈ 6.53 µM)
Candida albicans [7]
  MIC: 64 µg/mL (≈ 209 µM)
Saccharomyces cerevisiae
  MFC: > 64 µg/mL
  MIC: 8 µg/mL (≈ 26.1 µM)
Cryptococcus neoformans [8]
  MFC: > 64 µg/mL
  MIC: 4 µg/mL (≈ 13.1 µM)
Lichtheimia corymbifera
  MFC: > 64 µg/mL
  MIC: > 64 µg/mL
Candida albicans [10]
  MIC: > 64 µg/mL
Candida albicans [11]
  MFC: > 64 µg/mL
  MIC: 0.125 µg/mL (≈ 0.408 µM)
Candida albicans [12]
  MIC: 0.125 µg/mL (≈ 0.408 µM)
  MIC50: 0.125 µg/mL (≈ 0.408 µM)
  MIC90: 0.25 µg/mL (≈ 0.816 µM)
Candida tropicalis
  MFC: > 64 µg/mL
  MIC: 2 µg/mL (≈ 6.53 µM)
Candida parapsilosis [13]
  MIC50: 0.5 µg/mL (≈ 1.63 µM)
  MIC90: 1 µg/mL (≈ 3.27 µM)
Candida albicans [14]
  MFC: > 64 µg/mL
  MIC: 0.125 µg/mL (≈ 0.408 µM)
